The list is not random: actives were taken first. Their share in the collection is about 4.5%.
TAAR1 agonist: human TAAR1 agonism; 360,000 tested, 0.99% active; activation, % at 3 µM; Q96RJ0; AID 624467; CHO RD-HGA16 TAAR1, Fluo-8 calcium fluorescence; vehicle wells 0%, saturating PEA agonist 100%;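 active means activation above the mean activation of all test compounds in the run plus 3 SD, cut at about 38% in these data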
Target sequence (Q96RJ0 whole entry, looked up): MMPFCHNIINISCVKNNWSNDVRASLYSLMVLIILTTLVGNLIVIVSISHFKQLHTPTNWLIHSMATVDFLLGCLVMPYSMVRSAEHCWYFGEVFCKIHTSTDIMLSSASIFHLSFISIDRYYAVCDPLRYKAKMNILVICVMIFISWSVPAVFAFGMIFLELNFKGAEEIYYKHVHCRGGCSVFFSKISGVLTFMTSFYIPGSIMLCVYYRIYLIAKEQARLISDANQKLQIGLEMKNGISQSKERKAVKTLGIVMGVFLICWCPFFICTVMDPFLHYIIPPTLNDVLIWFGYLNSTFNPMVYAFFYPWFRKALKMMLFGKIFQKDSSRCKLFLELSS
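Benchmarks: low control DMSO, high control PEA (EC100); System: CHO RD-HGA16 cells carrying human TAAR1 plus Gα16; Detection: Fluo-8 fluorescence, 5 s baseline then 140 s kinetic read; Schedule: 17-24 h plating, Fluo-8 75 min 37 °C, 30 min RT; Read-out basis: % activation from peak over basal fluorescence ratio, DMSO-to-PEA scaled.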
GPR7 antag: blocks human GPR7 receptor signaling; P48145; GPR7-expressing cells, fluorescence antagonist assay; inhibition, % at 4.4 µM; 290,000 tested, 1.1% active; AID 1861; in the data active means inhibition above about 16%, passing the limit was not always enough;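 further: cells stimulated with the agonist NPW; 0% = agonist with vehicle and 100% = vehicle without agonist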
TAAR1 antag: human TAAR1 antagonism; Q96RJ0; CHO RD-HGA16 TAAR1, Fluo-8 calcium fluorescence, antagonist; inhibition, % at 3 µM; 360,000 tested, 1.5% active; AID 624466;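 active means inhibition above a per-plate cutoff, the mean inhibition of test compounds on that plate plus 3 SD, cut at about 49% in these data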;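 further: 0% = DMSO plus EC80 beta-PEA response and 100% = DMSO alone without agonist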
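Test system: RD-HGA16 CHO cells with stable hTAAR1 and Gα16 / Probe or stimulus: EC80 β-phenethylamine stimulus / Times: seeding 17-24 h prior, 75-min 37 °C, 30-min RT dye loading / Detection: Fluo-8 calcium-sensitive fluorescence / Read-out basis: % inhibition scaled between DMSO and EC80 PEA controls / Repeats: singlicate, one well per test compound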
OX1R antag-1: antagonists of human orexin 1 receptor (OX1R). OX1R-expressing cells, FRET antagonist read-out. inhibition, % at 6.6 µM. 330,000 tested, 1.8% active; in the data active means inhibition mostly above about 38%, no sharp cut-off; inactive means mostly below about 40%;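 further: 0% = agonist challenge alone and 100% = reference antagonist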
Target sequence (O43613 whole entry, looked up): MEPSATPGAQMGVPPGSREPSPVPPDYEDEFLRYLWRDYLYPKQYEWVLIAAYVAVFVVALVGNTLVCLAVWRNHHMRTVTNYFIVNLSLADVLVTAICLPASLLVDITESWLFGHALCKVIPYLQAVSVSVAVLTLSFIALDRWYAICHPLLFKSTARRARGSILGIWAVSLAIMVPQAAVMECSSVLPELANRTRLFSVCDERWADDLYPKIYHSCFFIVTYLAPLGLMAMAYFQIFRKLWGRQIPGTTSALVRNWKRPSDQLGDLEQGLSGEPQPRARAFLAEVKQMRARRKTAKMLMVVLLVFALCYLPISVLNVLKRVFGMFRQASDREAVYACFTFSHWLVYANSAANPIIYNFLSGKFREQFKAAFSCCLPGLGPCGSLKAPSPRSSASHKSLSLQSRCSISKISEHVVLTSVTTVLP
OX1R antag-2: blocks the human orexin 1 receptor; O43613; CHO/OX1R cells, Fluo-8 calcium fluorescence, orexin A; inhibition, % at 5 µM; 330,000 tested, 0.43% active;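 active means inhibition above its plate's threshold, mean inhibition of all tested compounds on the plate plus 3 SD, cut at about 37% in these data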;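 further: 0% = orexin A challenge wells and 100% = SB-334867-A antagonist wells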
CHO parental Ca: counter-screen for OX1R antagonists: effect in parental CHO cells. parental CHO-K1, ATP-induced calcium, Fluo-8 fluorescence. inhibition, % at 5.6 µM. 330,000 tested, 0.63% active;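 active means inhibition above that plate's mean sample inhibition plus 3 SD, cut at about 26% in these data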;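 further: 0% = ATP-challenged DMSO wells and 100% = DMSO wells without ATP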
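Material: parental CHO cells / Compound: single nominal dose of 5.6 µM per compound / Signal: Fluo-8 fluorescence / Replicates: singlicate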
TAAR1 nonsel count: nonselective antagonism, TAAR1 counter-screen | 2,400 tested, 77% active | counterscreen cell line, calcium fluorescence, antagonist mode | inhibition, % at 3 µM | shares compounds with TAAR1 antag; in the data active means inhibition above about 22%;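 further: CHO-Ga16 host cells stimulated with ATP at an EC80 level; 0% = agonist EC80 plus vehicle and 100% = vehicle without agonist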
TAAR1 ant conf: human TAAR1 antagonism, confirmed. shares compounds with TAAR1 antag. TAAR1-expressing cells, fluorescence antagonist read-out. inhibition, % at 3 µM. 2,400 tested, 40% active. AID 651785; in the data active means inhibition above about 49%;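 further: CHO-Ga16 host cells challenged with agonist PEA near its EC80; 0% = agonist at EC80 plus vehicle and 100% = vehicle with no agonist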
Ga16 nonsel ag: nonselective Ga16 agonism, counter-screen | shares compounds with TAAR1 antag | Ga16-expressing cells, calcium fluorescence, agonist counterscreen | activation, % at 3 µM | 2,400 tested, 18% active | AID 651953; in the data active means activation above about 12%;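 further: 0% = vehicle wells and 100% = saturating stimulus response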
TAAR1 ag counter: TAAR1 agonism, antagonist counter-screen; shares compounds with TAAR1 antag; hTAAR1 cell line, fluorescence activation, agonist mode; activation, % at 3 µM; 2,400 tested, 2% active; AID 651955; in the data active means activation above about 37%;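 further: CHO cells stably expressing TAAR1 with calcium dye readout; 0% = DMSO vehicle and 100% = full agonist response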
An asterisk follows results filed as active; . = no result given.

SMILES | TAAR1 agonist | GPR7 antag | TAAR1 antag | OX1R antag-1 | OX1R antag-2 | CHO parental Ca | TAAR1 nonsel count | TAAR1 ant conf | Ga16 nonsel ag | TAAR1 ag counter
O=C(NCc1cccs1)C1CCN(S(=O)(=O)c2ccc(Br)s2)CC1 | 13 | -6 | -6 | 0 | -11 | -14 | . | . | . | .
O=C(Nc1ncccn1)c1ccc([N+](=O)[O-])cc1Cl | 3 | -14 | -7 | 35 | -6 | 6 | . | . | . | .
COc1cc(-c2nnc(COC(=O)c3cccn3C)o2)cc(OC)c1OC | 1 | -11 | -9 | 20 | -11 | -17 | . | . | . | .
O=S1(=O)N[C@@H](Cc2ccccc2)COc2cccc(N3CCN(Cc4ccccc4F)CC3)c21 | 10 | . | 71* | . | . | . | 35* | 50* | 10 | 11
NC(CO)c1csc(NC(=O)Nc2cccc(Cl)c2)n1 (stereo not drawn) | 3 | . | -3 | . | . | . | . | . | . | .
COc1ccc(NC(=O)C2CCCN(S(=O)(=O)c3cccc4cccnc34)C2)c(OC)c1 (stereo not drawn) | 7 | -12 | 65* | 14 | -32 | -22 | 23* | 29 | 7 | 7
CCCOC(=O)C[N+](C)(C)CCOC1CC2CCC1(C)C2(C)C (stereo not drawn) | 2 | 7 | -8 | 19 | -11 | -9 | . | . | . | .
Cc1nn(-c2ccccc2)c(Cl)c1C(=O)N1CCN(c2ncnc3c2cnn3-c2ccccc2)CC1 | 21 | 7 | 78* | 83* | 51* | 78* | 52* | 63* | 13* | 11
COC(=O)C1=C(C)N(Cc2ccc(C(F)(F)F)cc2)C(=NCc2ccccc2)NC1c1ccc(C(F)(F)F)cc1 (stereo not drawn) | 23 | . | 55* | . | . | . | 41* | 33 | 21* | 44*
Cc1ccc(C(=O)NCC(=O)OCC(=O)/C=C2\N(C)c3ccccc3C2(C)C)cc1C | 3 | -6 | 58* | 16 | -36 | -15 | 29* | 41 | 6 | 8
O=C(CSc1nnc(Nc2ccccc2)s1)Nc1ccc(S(=O)(=O)N2CCOCC2)cc1 | 26 | -6 | 57* | 47 | 25 | 22 | 36* | 37 | 8 | 12
O=C(CSc1nc2ccc(NC(=O)c3ccccc3C(=O)O)cc2s1)Nc1c(Cl)cccc1Cl | -1 | 2 | -22 | 30 | -7 | -3 | . | . | . | .
CCOc1ccc(CNS(=O)(=O)c2ccc(-c3ccc(=O)[nH]n3)o2)cc1OC | 1 | -1 | -12 | 10 | -7 | -1 | . | . | . | .
COCc1[nH]nc2c1C(c1ccc3c(c1)OCO3)N(c1ccc(OC)cc1)C2=O (stereo not drawn) | 1 | . | -23 | . | . | . | . | . | . | .
CC1CCCCC1NC(=O)c1ccc(-n2cncn2)cc1 (stereo not drawn) | -3 | . | 93* | 8 | 3 | -10 | 13 | 5 | 8 | 5
CN(C)S(=O)(=O)c1cccc(NC(=O)COC(=O)CCSc2ccc(Cl)cc2)c1 | 10 | 3 | 14 | 14 | -13 | -2 | . | . | . | .
CCCCOCCCNC(=O)C[C@@H]1C[C@@]2(C(=O)OC)CCCCC=C2N(Cc2ccc(Cl)cc2Cl)C1=O | -1 | . | 5 | . | . | . | . | . | . | .
Cc1ccc(NC(=O)CN(C)C(=O)c2nn(C)c(=O)c3ccccc23)cc1 | 7 | -12 | -16 | 11 | -1 | -3 | . | . | . | .
COC(=O)C1=C(C)N(C)C(=NCc2cccc(C(F)(F)F)c2)NC1c1ccc(C(F)(F)F)cc1 (stereo not drawn) | 27 | . | 51* | . | . | . | 33* | 40 | 13* | 26
CC1CC(C)CN(c2ccc([N+](=O)[O-])cc2-c2nn[nH]n2)C1 (stereo not drawn) | 7 | 5 | 7 | 51 | -16 | -4 | . | . | . | .
Cc1cc(C(=O)OCC(=O)N2CCC(c3ccccc3)=N2)ccc1[N+](=O)[O-] | 2 | . | 12 | 8 | -10 | -10 | . | . | . | .
Cc1ccc(CN2C(=O)CC(Nc3ccc(N4CCOCC4)cc3)C2=O)cc1 (stereo not drawn) | 1 | 0 | -16 | -1 | -23 | -9 | . | . | . | .
O=C(CCc1cccc(Cl)c1)N1CCCC(Nc2ccccc2)C1 (stereo not drawn) | 4 | -5 | -9 | 8 | -25 | -24 | . | . | . | .
CC(C)c1c(C(=O)N/N=C/c2c[nH]c3ccccc23)nnn1-c1nonc1N | 33 | 24 | 75* | 3 | 25 | 25 | 40* | 62* | 18* | 18
CCN(CC)c1ccc(NC(=O)/C=C/c2cc(Br)ccc2OC)cc1 | -1 | 2 | 74* | 50* | -19 | -10 | 10 | 35 | 6 | 6
SMILES | TAAR1 agonist | GPR7 antag | TAAR1 antag | OX1R antag-1 | OX1R antag-2 | CHO parental Ca | TAAR1 nonsel count | TAAR1 ant conf | Ga16 nonsel ag | TAAR1 ag counter
CCOc1ccc(C(=O)Nc2ccccc2N2CCN(C(=O)c3ccccc3)CC2)cc1[N+](=O)[O-] | 8 | -6 | 67* | 8 | -9 | -14 | 25* | 45 | 8 | 8
Cc1onc(-c2c(F)cccc2Cl)c1C(=O)Nc1cccc(S(=O)(=O)N2CCOCC2)c1 | 14 | . | 50* | 14 | 4 | -11 | 26* | 39 | 8 | 11
COc1ccc(C(=O)NCC(=O)NCC(=O)OCc2ccc(Cl)cc2)cc1 | -1 | 11 | -20 | -4 | -23 | -23 | . | . | . | .
COc1ccccc1N1CCN(C(=O)CCCn2c(=S)[nH]c3ccccc3c2=O)CC1 | 8 | . | 65* | . | . | . | 19 | 36 | 7 | 10
Cc1nn2c(C)c(C(=O)Nc3ccccc3)cnc2c1C#N | 13 | -3 | 53* | 26 | -24 | -5 | 20 | 35 | 9 | 8
COc1cccc(-c2csc(N3CCN(C(=S)NCC(C)C)CC3)n2)c1 | 6 | 6 | 65* | 23 | -18 | -12 | 42* | 44 | 5 | 0
Cc1cccc(NC(=O)c2sc3nc(N)c(C#N)cc3c2N)c1 | 6 | -2 | -1 | 12 | -11 | -19 | . | . | . | .
CC1(Cc2ccccc2Cl)C(=O)Nc2c(Cl)ccc(Cl)c21 (stereo not drawn) | 3 | . | 57* | . | . | . | 0 | 32 | 15* | 32
COc1ccc(-c2cc3ccccc3n2CC(O)Cn2nc(C)cc2C)cc1 (stereo not drawn) | 1 | -3 | -6 | 5 | -31 | -23 | . | . | . | .
CCCCn1c(Cn2nc(C(=O)O)c3ccccc3c2=O)nc2cc(S(N)(=O)=O)ccc21 | -1 | -8 | -1 | 0 | -17 | -3 | . | . | . | .
Cc1cc2nc(C3CCCN(C(=S)Nc4ccccc4C)C3)[nH]c2cc1C (stereo not drawn) | -2 | -6 | -12 | 16 | 1 | -17 | . | . | . | .
